What was measured:
HL-60 = assay: Cytotoxicity against human HL-60 cells assessed as reduction in cell viability incubated for 48 hrs by WST-1 assay; format: functional, cell-based; conditions: HL-60, 48 h
In short: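 HL-60 promyelocytic leukaemia cells, with proliferation read out by WST-1; activity expressed as IC50.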

HCT-116 = assay: Cytotoxicity against human HCT-116 cells assessed as reduction in cell viability incubated for 48 hrs by MTT assay; format: functional, cell-based; conditions: HCT-116, 48 h
In short: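 Antiproliferative test on HCT-116 colon tumour cells, read out by MTT; activity expressed as IC50.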

Row | SMILES | IC50 (HL-60) [nM] | IC50 (HCT-116) [nM]
1 | O=C1C=CC(=O)c2c1[nH]c1ccccc21 | 1000 | 763
2 | CC1=CC(=O)c2[nH]c3ccc(C(F)(F)F)cc3c2C1=O | 1130 | 921
3 | CC1=CC(=O)c2[nH]c3ccc(F)cc3c2C1=O | 4400 | 2700
4 | COc1cc2[nH]c3c(c2cc1OC)C(=O)C(C)=CC3=O | 8950 | 4090
5 | CC1=CC(=O)c2[nH]c3cc(Cl)ccc3c2C1=O | > 10000 | 895
6 | COCn1c2c(c3ccccc31)C(=O)C=C(C)C2=O | > 10000 | > 10000
7 | COc1cc(OC)c2c3c([nH]c2c1)C(=O)C=C(C)C3=O | 7260 | > 10000
8 | COCn1c2c(c3ccccc31)C(=O)C=CC2=O | 1380 | 1310
9 | CC1=CC(=O)c2[nH]c3cc([N+](=O)[O-])ccc3c2C1=O | 1580 | 1370
10 | COc1cc(OC)c2[nH]c3c(c2c1)C(=O)C(C)=CC3=O | 3820 | 3600
11 | CC1=CC(=O)c2[nH]c3cc(C)ccc3c2C1=O | 6930 | 1000
12 | COc1ccc(OC)c2c3c([nH]c12)C(=O)C=C(C)C3=O | 2270 | 1840
13 | CC1=CC(=O)c2[nH]c3ccc([N+](=O)[O-])cc3c2C1=O | 1030 | 569
14 | CC1=CC(=O)c2[nH]c3cc(F)ccc3c2C1=O | 1470 | 1000
15 | COc1ccc2[nH]c3c(c2c1OC)C(=O)C(C)=CC3=O | > 10000 | > 10000
16 | CC1=CC(=O)c2[nH]c3cc4ccccc4cc3c2C1=O | 5270 | > 10000
17 | CC1=CC(=O)c2[nH]c3cc(C(F)(F)F)ccc3c2C1=O | 6020 | > 10000
18 | COCn1c2c(c3ccccc31)C(=O)C(C)=CC2=O | 3920 | 6490
19 | CC1=CC(=O)c2[nH]c3ccc4ccccc4c3c2C1=O | > 10000 | > 10000
20 | CC1=CC(=O)c2[nH]c3ccc(C)cc3c2C1=O | > 10000 | 2030
21 | COc1ccc2[nH]c3c(c2c1)C(=O)C(C)=CC3=O | 3410 | 1600
22 | COc1ccc2c3c([nH]c2c1)C(=O)C=C(C)C3=O | 1750 | 992
23 | CC1=CC(=O)c2[nH]c3ccc(Cl)cc3c2C1=O | 1280 | 2210
24 | CC1=CC(=O)c2[nH]c3ccccc3c2C1=O [MURRAYAQUINONE A] | 3020 | 3720
